From ChEMBL document CHEMBL3044755, “5-Methyl-1,2,3-thiadiazoles synthesized via ugi reaction and their fungicidal and antiviral activities” (J Agric Food Chem, 2010)

Key:
Rhizoctonia solani = assay: Fungicidal activity against Rhizoctonia solani at 50 ug/ml by growth inhibition method; format: functional; conditions: read-out: GI
How it was run: (§1)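 Mycelial growth inhibition on potato dextrose agar. The panel covered Alternaria solani, Botrytis cinerea, Cercospora arachidicola, C. beticola, Colletotrichum lagenarium, Fusarium oxysporum, Gibberella zeae, Puccinia triticina, Phytophthora infestans, Physalospora piricola, Pellicularia sasakii and Rhizoctonia solani.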

Puccinia triticina = assay: Fungicidal activity against Puccinia triticina at 50 ug/ml by growth inhibition method; format: functional; conditions: read-out: GI; how it was run: as §1
Thanatephorus cucumeris = assay: Fungicidal activity against Thanatephorus cucumeris at 50 ug/ml by growth inhibition method; format: functional; conditions: read-out: GI; how it was run: as §1
[1] = system: Botryosphaeria berengeriana; assay: Fungicidal activity against Botryosphaeria berengeriana at 50 ug/ml by growth inhibition method; format: functional; conditions: read-out: GI; how it was run: as §1
Phytophthora infestans = assay: Fungicidal activity against Phytophthora infestans at 50 ug/ml by growth inhibition method; format: functional; conditions: read-out: GI; how it was run: as §1
Fusarium graminearum = assay: Fungicidal activity against Fusarium graminearum at 50 ug/ml by growth inhibition method; format: functional; conditions: read-out: GI; how it was run: as §1
Colletotrichum lagenaria = assay: Fungicidal activity against Colletotrichum lagenaria at 50 ug/ml by growth inhibition method; format: functional; conditions: read-out: GI; how it was run: as §1
Cercospora beticola = assay: Fungicidal activity against Cercospora beticola at 50 ug/ml by growth inhibition method; format: functional; conditions: read-out: GI; how it was run: as §1
Mycosphaerella arachidis = assay: Fungicidal activity against Mycosphaerella arachidis at 50 ug/ml by growth inhibition method; format: functional; conditions: read-out: GI; how it was run: as §1
Alternaria solani = assay: Fungicidal activity against Alternaria solani at 50 ug/ml by growth inhibition method; format: functional; conditions: read-out: GI; how it was run: as §1
Nicotiana tabacum [2] = assay: Induction of systemic acquired resistance activity in TMV infected-Nicotiana tabacum (tobacco) leaves at 50 ug/ml; format: functional
How it was run: (§2)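 Tobacco/TMV system used for systemic acquired resistance induction. Inhibition ratio calculated from mean lesion numbers on inoculated leaves relative to corresponding control. Tiadinil and ribavirin run as controls.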

Nicotiana tabacum [3] = assay: Phytotoxicity against Nicotiana tabacum (tobacco) plant; format: organism-based; conditions: in vivo
Nicotiana tabacum [4] = assay: Induction of systemic acquired resistance activity in TMV infected-Nicotiana tabacum (tobacco) leaves at 100 ug/ml; format: functional; how it was run: as §2
Tobacco mosaic virus [5] = assay: In vivo antiviral activity against Tobacco mosaic virus (TMV) infected tobacco leaves assessed as inactivation effect at 100 ug/ml co-treated with virus for 30 min before inoculation onto leaves measured at 2-3 days after viral challenge; format: functional
How it was run: (§3)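 TMV (5.88 10-2 μg/mL) mixed with equal volume of compound solution for 30 min, then rubbed onto upper three leaves of six-leaf tobacco; solvent on lower three leaves as control. Lesions counted 2-3 days later, three repetitions. Inhibition (%) = (CK − A)/CK × 100 from mean lesion counts.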

Tobacco mosaic virus [6] = assay: In vivo antiviral activity against Tobacco mosaic virus (TMV) infected tobacco leaves assessed as inactivation effect at 500 ug/ml co-treated with virus for 30 min before inoculation onto leaves measured at 2-3 days after viral challenge; format: functional; how it was run: as §3
Tobacco mosaic virus [7] = assay: In vivo antiviral activity against Tobacco mosaic virus (TMV) infected tobacco leaves assessed as curative effect at 100 ug/ml treated after viral inoculation measured at 2-3 days after viral challenge; format: functional
How it was run: (§4)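 Curative test: whole six-leaf tobacco leaves rubbed with TMV (5.88 10-2 μg/mL), dried in greenhouse, then compound smeared on upper three leaves and solvent on lower three as control. Local lesions scored 2-3 days after inoculation, three repetitions. Inhibition (%) = (CK − A)/CK × 100 on mean lesion numbers.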

Tobacco mosaic virus [8] = assay: In vivo antiviral activity against Tobacco mosaic virus (TMV) infected tobacco leaves assessed as curative effect at 500 ug/ml treated after viral inoculation measured at 2-3 days after viral challenge; format: functional; how it was run: as §4
Tobacco mosaic virus [9] = assay: In vivo antiviral activity against Tobacco mosaic virus (TMV) infected tobacco leaves assessed as protective effect at 100 ug/ml treated 12 hr before viral inoculation measured at 2-3 days after viral challenge; format: functional
How it was run: (§5)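 Six-leaf tobacco; compound solution smeared over whole leaves, dried in greenhouse, then after 12 h TMV (5.88 10-2 μg/mL) rubbed onto upper three leaves, with solvent on lower three leaves as control. Local lesions counted 2-3 days post-inoculation, three repetitions. Inhibition (%) = (CK − A)/CK × 100 from mean lesion numbers.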

Tobacco mosaic virus [10] = assay: In vivo antiviral activity against Tobacco mosaic virus (TMV) infected tobacco leaves assessed as protective effect at 500 ug/ml treated 12 hr before viral inoculation measured at 2-3 days after viral challenge; format: functional; how it was run: as §5
Tobacco mosaic virus [11] = assay: In vitro antiviral activity against Tobacco mosaic virus (TMV) infected tobacco leaves at 100 ug/ml; format: functional
Tobacco mosaic virus [12] = assay: In vitro antiviral activity against Tobacco mosaic virus (TMV) infected tobacco leaves at 500 ug/ml; format: functional
Fusarium oxysporum = assay: Fungicidal activity against Fusarium oxysporum at 50 ug/ml by growth inhibition method; format: functional; conditions: read-out: GI; how it was run: as §1
Botrytis cinerea = assay: Fungicidal activity against Botryotinia fuckeliana at 50 ug/ml by growth inhibition method; format: functional; conditions: read-out: GI; how it was run: as §1
Tobacco mosaic virus [13] = assay: In vitro antiviral activity against Tobacco mosaic virus (TMV) infected tobacco leaves at 200 ug/ml; format: functional

Compound	inhibition of growth at 50 µg/mL (Rhizoctonia solani) [%]	inhibition of growth at 50 µg/mL (Thanatephorus cucumeris) [%]	inhibition of growth at 50 µg/mL [1] [%]	inhibition of growth at 50 µg/mL (Phytophthora infestans) [%]	inhibition of growth at 50 µg/mL (Fusarium graminearum) [%]	inhibition of growth at 50 µg/mL (Colletotrichum lagenaria) [%]	inhibition of growth at 50 µg/mL (Cercospora beticola) [%]	inhibition of growth at 50 µg/mL (Mycosphaerella arachidis) [%]	inhibition of growth at 50 µg/mL (Alternaria solani) [%]	Activity (Nicotiana tabacum [2]) [%]	Activity (Nicotiana tabacum [3])	Activity (Nicotiana tabacum [4]) [%]	Activity (Tobacco mosaic virus [5]) [%]	Activity (Tobacco mosaic virus [6]) [%]	Activity (Tobacco mosaic virus [7]) [%]	Activity (Tobacco mosaic virus [8]) [%]	Activity (Tobacco mosaic virus [9]) [%]	Activity (Tobacco mosaic virus [10]) [%]	inhibition at 100 µg/mL (Tobacco mosaic virus [11]) [%]	inhibition at 500 µg/mL (Tobacco mosaic virus [12]) [%]	other results
Cc1ccc(N(C(=O)c2nnsc2C)C(C(=O)NC2CCCCC2)c2cccc(Cl)c2)cc1F (centres undefined)	39	0	8	44	27	0	25	27	25	30	Non-toxic	22	69	79	0	40	29	67	14	18	inhibition of growth at 50 µg/mL (Puccinia triticina): 14%
Cc1ccc(N(C(=O)c2nnsc2C)C(C(=O)NC2CCCCC2)c2ccc(F)cc2)cc1F (centres undefined)	2	87	0	25	0	14	0	9	0	41	Non-toxic	41	69	79	20	52	6	17	24	44	inhibition of growth at 50 µg/mL (Puccinia triticina): 0%
Cc1ccc(N(C(=O)c2nnsc2C)C(C(=O)NC(C)C)c2ccccc2F)cc1F (centres undefined)	15	0	0	44	27	14	13	0	38	59	Non-toxic	7	73	74	47	60	27	60	16	46	inhibition of growth at 50 µg/mL (Puccinia triticina): 0%
Cc1ccc(N(C(=O)c2nnsc2C)C(C(=O)NC(C)C)c2ccccc2C(F)(F)F)cc1F (centres undefined)	17	15	0	44	27	36	13	9	13	30	Non-toxic	60	67	65	32	44	5	44	57	71	inhibition of growth at 50 µg/mL (Puccinia triticina): 0%
Cc1ccc(N(C(=O)c2nnsc2C)C(C(=O)NC(C)C)c2ccc(O)cc2)cc1F (centres undefined)	0	4	0	0	0	0	0	0	0	36	Non-toxic	7	51	72	28	55	71	76	26	35	inhibition of growth at 50 µg/mL (Puccinia triticina): 0%
Cc1cccc(C(C(=O)NC(C)C)N(C(=O)c2nnsc2C)c2ccc(C)c(Cl)c2)c1 (centres undefined)	–	63	51	8	37	13	17	38	44	65	Non-toxic	49	72	82	33	40	14	48	–	34	inhibition of growth at 50 µg/mL (Fusarium oxysporum): 14%; inhibition of growth at 50 µg/mL (Botrytis cinerea): 76%; inhibition at 200 µg/mL (Tobacco mosaic virus [13]): 18%
Cc1ccc(N(C(=O)c2nnsc2C)C(C(=O)NC(C)C)c2ccccc2C)cc1Cl (centres undefined)	–	69	31	10	37	10	17	21	40	37	Non-toxic	0	23	50	21	42	13	38	–	12	inhibition of growth at 50 µg/mL (Fusarium oxysporum): 19%; inhibition of growth at 50 µg/mL (Botrytis cinerea): 76%; inhibition at 200 µg/mL (Tobacco mosaic virus [13]): 58%
Cc1ccc(N(C(=O)c2nnsc2C)C(C(=O)NC(C)C)c2ccc([N+](=O)[O-])cc2)cc1F (centres undefined)	17	22	0	13	0	0	25	27	0	66	Non-toxic	7	65	62	0	17	26	27	9	25	inhibition of growth at 50 µg/mL (Puccinia triticina): 0%
Cc1ccc(N(C(=O)c2nnsc2C)C(C(=O)NC(C)C)c2ccccc2)cc1Cl (centres undefined)	–	64	47	12	13	11	0	21	39	33	Non-toxic	41	50	65	30	46	40	57	–	43	inhibition of growth at 50 µg/mL (Fusarium oxysporum): 36%; inhibition of growth at 50 µg/mL (Botrytis cinerea): 85%; inhibition at 200 µg/mL (Tobacco mosaic virus [13]): 30%
Cc1ccc(NC(=O)c2snnc2C)cc1Cl [TIADINIL]	1	46	74	46	36	–	40	18	–	50	Non-toxic	52	42	59	46	58	57	75	25	48	inhibition of growth at 50 µg/mL (Fusarium oxysporum): 48%; inhibition of growth at 50 µg/mL (Botrytis cinerea): 67%
